Data published in PMC10439066 (Drugs in R&D, 2023).

Key:
[1] = biological target: T1, recombinant human AKR1C1 (Homo sapiens, UniProt Q04828); test: Related enzyme screen; type: biochemical; conditions: preclinical screen
T1 sequence (Q04828 1-323): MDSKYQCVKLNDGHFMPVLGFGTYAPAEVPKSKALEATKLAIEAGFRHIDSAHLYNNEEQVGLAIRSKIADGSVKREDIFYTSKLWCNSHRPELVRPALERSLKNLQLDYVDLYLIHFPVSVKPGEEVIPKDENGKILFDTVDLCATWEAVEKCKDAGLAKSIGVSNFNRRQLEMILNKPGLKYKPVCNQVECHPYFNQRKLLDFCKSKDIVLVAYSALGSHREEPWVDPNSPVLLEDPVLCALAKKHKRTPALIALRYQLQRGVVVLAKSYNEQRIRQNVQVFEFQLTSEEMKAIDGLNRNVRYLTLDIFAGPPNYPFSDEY

[2] = biological target: T2, recombinant human AKR1C4 (Homo sapiens, UniProt P17516); test: Related enzyme screen; type: biochemical; conditions: preclinical screen
T2 sequence (P17516 1-323): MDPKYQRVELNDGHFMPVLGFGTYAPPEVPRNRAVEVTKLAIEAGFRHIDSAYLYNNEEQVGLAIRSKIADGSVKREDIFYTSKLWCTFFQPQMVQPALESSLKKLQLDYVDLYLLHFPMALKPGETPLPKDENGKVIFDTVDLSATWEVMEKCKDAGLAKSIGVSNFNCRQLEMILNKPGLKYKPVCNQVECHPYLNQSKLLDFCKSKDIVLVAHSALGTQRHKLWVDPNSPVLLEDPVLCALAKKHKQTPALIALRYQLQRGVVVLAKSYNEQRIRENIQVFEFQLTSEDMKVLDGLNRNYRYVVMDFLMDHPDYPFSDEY

[3] = biological target: T3, human AKR1D1 (Homo sapiens, UniProt P51857); test: AKR1D1 inhibition, cortisone as model substrate; type: biochemical
T3 sequence (P51857 1-326): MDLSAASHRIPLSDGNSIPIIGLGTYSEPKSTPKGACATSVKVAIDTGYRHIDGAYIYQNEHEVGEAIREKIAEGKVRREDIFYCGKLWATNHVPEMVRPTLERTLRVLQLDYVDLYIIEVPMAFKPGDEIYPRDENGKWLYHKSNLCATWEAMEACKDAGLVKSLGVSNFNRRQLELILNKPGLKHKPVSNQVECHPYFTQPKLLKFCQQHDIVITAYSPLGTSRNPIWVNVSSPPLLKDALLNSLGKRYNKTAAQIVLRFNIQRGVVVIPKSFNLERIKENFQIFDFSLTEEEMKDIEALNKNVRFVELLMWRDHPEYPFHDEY

[4] = test system: 134 human targets including G protein-coupled and nuclear receptors, ion channels, transporters, and enzymes; test: Specificity panel
[5] = test system: female rats; test: Repeat-dose in vivo toxicity study, rat; set-up: species or system Wistar strain); conditions: up to highest tested dose of 70 mg/kg, 13 weeks, Bayer data on file
[6] = test system: female monkeys; test: Repeat-dose in vivo toxicity study, monkey; set-up: species or system cynomolgus macaque monkeys (Macaca fascicularis); conditions: cynomolgus monkey
[7] = test system: adult premenopausal women with endometriosis-related pain symptoms; test: AKRENDO1 phase IIa trial, adverse events; type: in vivo, human
How it was run: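 Randomized, placebo-controlled phase IIa trial in women ≥18 years with surgically or imaging-confirmed endometriosis who met defined pain criteria. Oral dosing: 3 mg OD, 10 mg OD, 30 mg OD, 30 mg BID, 60 mg BID, or placebo for 12 weeks. Visits at days 10, 28, 56 and 84 (±4 d), plus follow-up 2 weeks after end of treatment. Incidence of AEs, SAEs and TEAEs recorded.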

[8] = AKRENDO1 population pharmacokinetic analysis; type: in vivo, human; conditions: 3 mg OD relative to all doses >3 mg; 95% confidence interval, 11–59; popPK model
[9] = test system: serum androsterone; test: AKRENDO1 pharmacodynamics; type: in vivo, human; conditions: completers
[10] = test system: estrogen receptor; conditions: cited from earlier work
[11] = test system: androgen receptor; conditions: cited from earlier work
[12] = test system: progesterone receptor; conditions: cited from earlier work
[13] = test system: endometriotic lesions; conditions: cited from earlier work
[14] = test system: healthy pre- and postmenopausal women; conditions: cited from earlier work

## CN(CCC(=O)O)C(=O)c1ccc2c(c1)CC[C@@H]1[C@@H]2CC[C@]2(C)C(c3cncc(F)c3)=CC[C@@H]12 [BAY1128688]
[1]
  activity against related enzyme: no relevant activity
[2]
  activity against related enzyme: no relevant activity
[3]; 100 µM, cortisone as model substrate, Bayer AG, data on file
  inhibition of human AKR1D1 activity: 11%
[3]; preclinical screen
  activity against related enzyme: no relevant activity
[4]
  interactions in specificity panel: no relevant interactions
[5]
  hepatotoxicity: No hepatotoxicity was observed
[6]
  Increase in liver transaminases in animal toxicology study: Not observed in cynomolgus monkey animal toxicology study with BAY1128688
  Isolated increase in serum bilirubin in animal toxicology study: Observed in cynomolgus monkey animal toxicology study with BAY1128688
[7]; 3 mg OD n = 11
  Any AE: 8 (72.7) Number (%)
  Any SAE: 1 (9.1) Number (%)
  Any TEAE: 5 (45.5) Number (%)
  Any TESAE: 1 (9.1) Number (%)
  Discontinuation due to TEAE: 0 Number (%)
  Discontinuation due to TESAE: 0 Number (%)
  Procedure-related TEAE: 0 Number (%)
  SAE related to procedure: 0 Number (%)
  Study-drug-related SAE: 0 Number (%)
  Study-drug-related TEAE: 4 (36.4) Number (%)
[7]; 10 mg OD
  participants with TEAEs: 32.3%
  participants with study-drug-related TEAEs: 9.7%
[7]; 10 mg OD n = 31
  Any AE: 16 (51.6) Number (%)
  Any SAE: 0 Number (%)
  Any TEAE: 10 (32.3) Number (%)
  Any TESAE: 0 Number (%)
  Discontinuation due to TEAE: 1 (3.2) Number (%)
  Discontinuation due to TESAE: 0 Number (%)
  Procedure-related TEAE: 0 Number (%)
  SAE related to procedure: 0 Number (%)
  Study-drug-related SAE: 0 Number (%)
  Study-drug-related TEAE: 3 (9.7) Number (%)
[7]; 30 mg BID n = 11
  Any AE: 7 (63.6) Number (%)
  Any SAE: 0 Number (%)
  Any TEAE: 6 (54.5) Number (%)
  Any TESAE: 0 Number (%)
  Discontinuation due to TEAE: 2 (18.2) Number (%)
  Discontinuation due to TESAE: 0 Number (%)
  Procedure-related TEAE: 0 Number (%)
  SAE related to procedure: 0 Number (%)
  Study-drug-related SAE: 0 Number (%)
  Study-drug-related TEAE: 2 (18.2) Number (%)
[7]; 30 mg OD
  participants with TEAEs: 90.0%
[7]; 30 mg OD n = 10
  Any AE: 9 (90.0) Number (%)
  Any SAE: 2 (20.0) Number (%)
  Any TEAE: 9 (90.0) Number (%)
  Any TESAE: 2 (20.0) Number (%)
  Discontinuation due to TEAE: 0 Number (%)
  Discontinuation due to TESAE: 0 Number (%)
  Procedure-related TEAE: 0 Number (%)
  SAE related to procedure: 0 Number (%)
  Study-drug-related SAE: 1 (10.0) Number (%)
  Study-drug-related TEAE: 4 (40.0) Number (%)
[7]; 60 mg BID
  participants with study-drug-related TEAEs: 51.9%
[7]; 60 mg BID n = 27
  Any AE: 23 (85.2) Number (%)
  Any SAE: 1 (3.7) Number (%)
  Any TEAE: 21 (77.8) Number (%)
  Any TESAE: 1 (3.7) Number (%)
  Discontinuation due to TEAE: 3 (11.1) Number (%)
  Discontinuation due to TESAE: 0 Number (%)
  Procedure-related TEAE: 2 (7.4) Number (%)
  SAE related to procedure: 0 Number (%)
  Study-drug-related SAE: 1 (3.7) Number (%)
  Study-drug-related TEAE: 14 (51.9) Number (%)
[8]
  increase in relative bioavailability: 35%
[9]
  cyclicity of sex hormones: No changes
[9]; from visit 4 onwards, 12 weeks
  serum concentrations of androsterone: increased dose-dependently
[10]
  agonism or antagonism: no relevant agonism or antagonism
[11]
  agonism or antagonism: no relevant agonism or antagonism
[12]
  agonism or antagonism: no relevant agonism or antagonism
[13]
  effect on endometriotic lesions compared with vehicle group: reduced endometriotic lesions
  ovarian cyclicity after treatment: remained unchanged
[14]; 90 mg OD and 60 mg BID, 2 weeks
  increases in ALT or AST: no increases
[14]; exploratory evaluation of bile acids
  influence on bile acid metabolism: did not indicate any influence
[14]; healthy premenopausal women, up to 60 mg BID for 28 days
  ovarian cycles: normal ovarian cycles were maintained
[14]; multiple doses
  serum androsterone: dose-dependent increase
